# The source made the active and inactive calls. No cut-off for these calls is given here.
# Columns and labels:
# [1] = target: T1, Inosine-5'-monophosphate dehydrogenase (Pseudomonas aeruginosa (strain ATCC 15692 / DSM 22644 / CIP 104116 / JCM14847 / LMG 12228 / 1C / PRS 101 / PAO1)) (UniProt Q9HXM5); assay: Inhibition of Pseudomonas aeruginosa IMPDH extracted form Escherichia coli BL21 (DE3)pDIA17 assessed as formation of NADH at 50 uM relative to control
# T1 sequence (whole entry): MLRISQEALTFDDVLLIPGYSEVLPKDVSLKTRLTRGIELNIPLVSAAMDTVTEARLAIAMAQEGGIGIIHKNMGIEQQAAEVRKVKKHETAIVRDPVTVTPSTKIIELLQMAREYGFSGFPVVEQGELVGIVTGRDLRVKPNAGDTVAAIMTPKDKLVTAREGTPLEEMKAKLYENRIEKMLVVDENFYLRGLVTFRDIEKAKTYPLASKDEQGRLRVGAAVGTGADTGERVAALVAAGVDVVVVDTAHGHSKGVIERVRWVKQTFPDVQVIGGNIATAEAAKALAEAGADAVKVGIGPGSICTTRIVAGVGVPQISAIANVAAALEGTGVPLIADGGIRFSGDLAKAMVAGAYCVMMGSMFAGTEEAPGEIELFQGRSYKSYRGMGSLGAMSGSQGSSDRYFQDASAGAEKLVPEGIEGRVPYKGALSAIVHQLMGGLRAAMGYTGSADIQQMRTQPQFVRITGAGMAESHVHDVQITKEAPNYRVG
# In short: (§1)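 His-tagged wild-type IMPDH (E. coli, P. aeruginosa or S. aureus) made in E. coli BL21(DE3)/pDIA17, purified by metal-affinity then gel filtration. NADH formation followed at 340 nm, 30 °C, with 0.2 mM IMP, 0.4 mM NAD⁺, 0.2 mM MgATP, 2 mM MgCl₂. Buffers: pa Tris-HCl 50 mM pH 8; ec Tris-HCl 50 mM pH 8, KCl 50 mM; sa Na₂CO₃ 50 mM pH 9.2, KCl 20 mM. Compound at 50 μM; % inhibition vs compound-free activity.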
# [2] = target: T2, Inosine-5'-monophosphate dehydrogenase (Pseudomonas aeruginosa (strain ATCC 15692 / DSM 22644 / CIP 104116 / JCM14847 / LMG 12228 / 1C / PRS 101 / PAO1), UniProt Q9HXM5); assay: Inhibition of Pseudomonas aeruginosa IMPDH extracted form Escherichia coli BL21 (DE3)pDIA17 assessed as formation of NADH; details: read-out: I50
# T2 sequence (Q9HXM5 whole entry): T1 sequence (whole entry)
# [3] = target: T3, Inosine-5'-monophosphate dehydrogenase (Escherichia coli K-12) (UniProt P0ADG7); assay: Inhibition of Escherichia coli IMPDH extracted form Escherichia coli BL21 (DE3)pDIA17 assessed as formation of NADH at 50 uM relative to control; in short: as §1
# T3 sequence (whole entry): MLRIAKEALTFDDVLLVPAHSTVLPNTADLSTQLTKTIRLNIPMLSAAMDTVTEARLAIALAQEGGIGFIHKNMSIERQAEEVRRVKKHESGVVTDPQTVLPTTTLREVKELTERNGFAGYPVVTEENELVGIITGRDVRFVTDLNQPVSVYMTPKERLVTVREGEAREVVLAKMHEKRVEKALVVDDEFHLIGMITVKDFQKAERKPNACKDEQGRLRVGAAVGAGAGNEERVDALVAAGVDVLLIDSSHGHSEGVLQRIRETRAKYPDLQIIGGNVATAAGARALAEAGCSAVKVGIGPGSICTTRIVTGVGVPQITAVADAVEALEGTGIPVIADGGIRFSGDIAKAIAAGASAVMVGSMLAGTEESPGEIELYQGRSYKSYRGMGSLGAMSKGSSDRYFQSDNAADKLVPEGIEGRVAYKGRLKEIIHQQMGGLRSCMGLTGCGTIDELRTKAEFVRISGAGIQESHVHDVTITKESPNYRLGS
# Staphylococcus aureus [4] = assay: Inhibition of Staphylococcus aureus IMPDH extracted form Escherichia coli BL21 (DE3)pDIA17 assessed as formation of NADH at 50 uM relative to control; in short: as §1
# [5] = target: Inosine-5'-monophosphate dehydrogenase 2 (Homo sapiens) (UniProt P12268); assay: Inhibition of human IMPDH2 extracted form Escherichia coli BL21 (DE3)pDIA17 assessed as formation of NADH at 50 uM
# Chain of Inosine-5'-monophosphate dehydrogenase 2 (Homo sapiens) (P12268 2-514 limits assumed): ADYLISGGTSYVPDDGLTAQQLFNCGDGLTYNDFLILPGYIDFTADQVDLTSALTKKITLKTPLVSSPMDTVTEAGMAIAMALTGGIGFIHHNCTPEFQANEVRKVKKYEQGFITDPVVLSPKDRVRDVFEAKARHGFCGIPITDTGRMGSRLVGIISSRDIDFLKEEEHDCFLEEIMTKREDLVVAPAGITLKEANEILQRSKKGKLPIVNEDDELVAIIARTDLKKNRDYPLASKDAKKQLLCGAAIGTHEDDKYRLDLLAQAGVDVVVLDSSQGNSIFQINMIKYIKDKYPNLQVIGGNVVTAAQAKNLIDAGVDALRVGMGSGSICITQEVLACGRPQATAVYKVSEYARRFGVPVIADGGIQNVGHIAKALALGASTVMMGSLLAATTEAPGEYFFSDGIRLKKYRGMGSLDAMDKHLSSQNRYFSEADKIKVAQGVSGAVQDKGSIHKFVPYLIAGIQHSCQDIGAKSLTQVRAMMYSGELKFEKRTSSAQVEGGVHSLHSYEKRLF
# Staphylococcus aureus [6] = assay: Antibacterial activity against methicillin-resistant Staphylococcus aureus ATCC 43300 assessed as growth inhibition at 32 ug/ml relative to control; format: functional
# Escherichia coli = assay: Inhibition of Escherichia coli IMPDH delta Bateman domain extracted form Escherichia coli BL21 (DE3)pDIA17 assessed as formation of NADH at 50 uM relative to control
# In short: (§2)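 Bateman-domain-deleted IMPDH (E. coli or P. aeruginosa), His-tagged, made in E. coli BL21(DE3)/pDIA17. NADH formation at 340 nm, 30 °C, 0.2 mM IMP, 0.4 mM NAD⁺, 0.2 mM MgATP, 2 mM MgCl₂. Buffer: ec Tris-HCl 50 mM pH 9, KCl 100 mM; pa Tris-HCl 50 mM pH 8, KCl 100 mM. Compound 50 μM; % inhibition relative to uninhibited enzyme.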
# [7] = Inhibition of Escherichia coli IMPDH delta Bateman domain extracted form Escherichia coli BL21 (DE3)pDIA17 assessed as formation of NADH; details: read-out: I50
# In short: (§3)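 Bateman-domain-deleted IMPDH (E. coli or P. aeruginosa) from E. coli BL21(DE3)/pDIA17; NADH at 340 nm, 30 °C, 0.2 mM IMP, 0.4 mM NAD⁺, 0.2 mM MgATP, 2 mM MgCl₂; buffers as per variant (ec Tris-HCl pH 9/KCl 100 mM; pa Tris-HCl pH 8/KCl 100 mM). I50 by dose-response logistic fit, at least three experiments.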
# Pseudomonas aeruginosa = assay: Inhibition of Pseudomonas aeruginosa IMPDH delta Bateman domain extracted form Escherichia coli BL21 (DE3)pDIA17 assessed as formation of NADH at 50 uM relative to control; in short: as §2
# [8] = Inhibition of Pseudomonas aeruginosa IMPDH delta Bateman domain extracted form Escherichia coli BL21 (DE3)pDIA17 assessed as formation of NADH; details: read-out: I50; in short: as §3
# [9] = target: T1, Inosine-5'-monophosphate dehydrogenase (Pseudomonas aeruginosa (strain ATCC 15692 / DSM 22644 / CIP 104116 / JCM14847 / LMG 12228 / 1C / PRS 101 / PAO1)); assay: Non-competitive inhibition of Pseudomonas aeruginosa IMPDH in presence of 2 mM NAD+ by Michaelis-Menten equation
# In short: (§4)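 Steady-state kinetics of P. aeruginosa ΔBateman IMPDH: initial rates (NADH at 340 nm, 30 °C, Tris-HCl 50 mM pH 8, KCl 100 mM) measured across variable IMP at saturating 2 mM NAD⁺, without or with several inhibitor concentrations; data from at least three experiments fitted to Michaelis–Menten and shown as Lineweaver-Burk plots.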
# [10] = target: T1, Inosine-5'-monophosphate dehydrogenase (Pseudomonas aeruginosa (strain ATCC 15692 / DSM 22644 / CIP 104116 / JCM14847 / LMG 12228 / 1C / PRS 101 / PAO1)); assay: Non-competitive inhibition of Pseudomonas aeruginosa IMPDH by Lineweaver-Burk plot analysis; in short: as §4
# [11] = test system: Mycobacterium tuberculosis; assay: Inhibition of Mycobacterium tuberculosis TMP kinase using 0.05 dTMP and 0.5 mM MgATP by measuring NADH consumption at 20 uM by coupled spectrophotometric assay
# In short: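 Recombinant M. tuberculosis TMP kinase; activity at 30 °C by NADH consumption at 340 nm in a pyruvate kinase/lactate dehydrogenase/nucleoside diphosphate kinase coupled assay (2 units each). Medium: 50 mM Tris-HCl pH 7.4, 50 mM KCl, 2 mM MgCl2, 0.2 mM NADH, 1 mM phosphoenolpyruvate. ATP held at 0.5 mM and dTMP at 0.05 mM; compound at 20 μM.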
# Caco-2 [12] = assay: Cytotoxicity against human Caco-2 cells assessed as cell viability at 1 uM measured after 72 hrs by Alamar blue assay; format: toxicity, cell-based; details: caco-2, 72 h
# In short: (§5)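 Confluent Caco-2 monolayers (seeded 1.10⁵ cells/cm², 48 h growth; DMEM 25 mM glucose, 10 % FBS, NEAA, 37 °C, 5 % CO₂) exposed 72 h; vehicle 0.1 % DMSO, 0.2 % Triton X-100 as cytotoxic control. Rinsed with PBS, 5 % Alamar Blue in FBS-free medium 30 min at 37 °C; resorufin fluorescence (ex 530/em 570 nm) relative to DMSO. Mean ± SEM, three independent experiments.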
# Caco-2 [13] = assay: Cytotoxicity against human Caco-2 cells assessed as cell viability at 10 uM measured after 72 hrs by Alamar blue assay; format: toxicity, cell-based; details: caco-2, 72 h; in short: as §5
# [14] = Metabolic stability in mouse liver microsomes assessed as recovery in presence of NADPH measured after 120 mins; format: ADME, Microsome; details: read-out: Drug recovery
# [15] = Metabolic stability in mouse liver microsomes assessed as recovery in absence of NADPH measured after 120 mins; format: ADME, Microsome; details: read-out: Drug recovery
# [16] = Inhibition of Pseudomonas aeruginosa IMPDH delta Bateman domain in absence of detergent; in short: as §3
# [17] = Inhibition of Pseudomonas aeruginosa IMPDH delta Bateman domain in presence of detergent by detergent-sensitive enzyme-inhibition assay
# In short: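 P. aeruginosa ΔBateman IMPDH dose-response run under reference conditions (0.2 mM IMP, 0.4 mM NAD⁺, 0.2 mM MgATP, 2 mM MgCl₂; Tris-HCl 50 mM pH 8, KCl 100 mM; 30 °C, NADH at 340 nm) with 0.01 % Triton X-100 included, to exclude colloidal aggregation; I50 from logistic fit.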
compound,measurement,setting,value
CC(C)(NC(=O)Nc1ccc(Cl)c([N+](=O)[O-])c1)c1cccc(-c2cc[nH]n2)c1,inhibition,[1],99%
same,IC50,[2],110 nM
same,inhibition,[3],92%
same,inhibition,Staphylococcus aureus [4],94%
same,inhibition,[5],inactive
same,inhibition at 32 µg/mL,Staphylococcus aureus [6],79.3%
same,inhibition,Escherichia coli,88%
same,IC50,[7],4950 nM
same,inhibition,Pseudomonas aeruginosa,98%
same,IC50,[8],160 nM
same,inhibition,[9],Active
same,inhibition,[10],Active
same,inhibition,[11],inactive
same,Activity,Caco-2 [12],Non-toxic
same,Activity,Caco-2 [13],Non-toxic
same,remaining at 2 h,[14],> 95%
same,remaining at 2 h,[15],> 95%
CC(C)(NC(=O)Nc1ccc(Cl)c([N+](=O)[O-])c1)c1cccc(-c2nccs2)c1,inhibition,[1],97%
same,IC50,[2],110 nM
CC(C)(NC(=O)Nc1ccc(Cl)c([N+](=O)[O-])c1)c1cccc(-c2ccco2)c1,inhibition,[1],99%
same,IC50,[2],260 nM
CC(C)(NC(=O)NCc1ccccc1)c1cccc(-c2cn[nH]c2)c1,inhibition,[1],29%
CC(C)(NC(=O)Nc1ccc(Cl)c([N+](=O)[O-])c1)c1cccc(-c2cccs2)c1,inhibition,[1],96%
same,IC50,[2],140 nM
CC(C)(NC(=O)Nc1ccc(Cl)c([N+](=O)[O-])c1)c1cccc(-c2cn[nH]c2)c1,inhibition,[1],97%
same,IC50,[2],130 nM
same,inhibition,[3],89%
same,inhibition,Staphylococcus aureus [4],93%
same,inhibition,[5],inactive
same,inhibition at 32 µg/mL,Staphylococcus aureus [6],61.7%
same,inhibition,Escherichia coli,84%
same,IC50,[7],5510 nM
same,inhibition,Pseudomonas aeruginosa,99%
same,IC50,[8],170 nM
same,inhibition,[9],Active
same,inhibition,[10],Active
same,inhibition,[11],inactive
same,Activity,Caco-2 [12],Non-toxic
same,Activity,Caco-2 [13],Non-toxic
same,remaining at 2 h,[14],> 95%
same,remaining at 2 h,[15],> 95%
CC(C)(NC(=O)NCc1ccccc1)c1cccc(-c2cc[nH]n2)c1,inhibition,[1],59%
CC(C)(NC(=O)Nc1ccc(Cl)c([N+](=O)[O-])c1)c1cccc(-c2cccnc2F)c1,inhibition,[1],98%
same,IC50,[2],240 nM
CC(C)(NC(=O)NCc1ccccc1)c1cccc(-c2ccco2)c1,inhibition,[1],10%
same,inhibition,[5],inactive
same,inhibition at 32 µg/mL,Staphylococcus aureus [6],0.49%
same,inhibition,Escherichia coli,1%
same,inhibition,Pseudomonas aeruginosa,6%
CCOC(=O)n1ccc(-c2cccc(C(C)(C)NC(=O)Nc3ccc(Cl)c([N+](=O)[O-])c3)c2)n1,inhibition,[1],98%
same,IC50,[2],160 nM
CCOC(=O)n1cc(-c2cccc(C(C)(C)NC(=O)Nc3ccc(Cl)c([N+](=O)[O-])c3)c2)cn1,inhibition,[1],87%
same,IC50,[2],420 nM
CC(C)(NC(=O)Nc1ccc(Cl)c([N+](=O)[O-])c1)c1cccc(-c2nccn2Cc2ccccc2)c1,inhibition,[1],63%
CC(C)(NC(=O)NCc1ccccc1)c1cccc(-c2ccccc2)c1,inhibition,[1],16%
CC(C)(NC(=O)NCc1ccccc1)c1cccc(-c2cccs2)c1,inhibition,[1],15%
CCOc1ncccc1-c1cccc(C(C)(C)NC(=O)Nc2ccc(Cl)c([N+](=O)[O-])c2)c1,inhibition,[1],95%
same,IC50,[2],590 nM
CC(C)(NC(=O)Nc1ccc(Cl)c([N+](=O)[O-])c1)c1cccc(-c2c[nH]cn2)c1,inhibition,[1],99%
same,IC50,[2],100 nM
same,inhibition,[3],88%
same,inhibition,Staphylococcus aureus [4],89%
same,inhibition,[5],inactive
same,inhibition at 32 µg/mL,Staphylococcus aureus [6],79.3%
same,inhibition,Escherichia coli,90%
same,IC50,[7],4260 nM
same,inhibition,Pseudomonas aeruginosa,99%
same,IC50,[8],150 nM
same,inhibition,[9],Active
same,inhibition,[10],Active
same,inhibition,[11],inactive
same,IC50,[16],150 nM
same,IC50,[17],140 nM
same,Activity,Caco-2 [12],Non-toxic
same,Activity,Caco-2 [13],Non-toxic
same,remaining at 2 h,[14],> 95%
same,remaining at 2 h,[15],> 95%
CC(C)(NC(=O)Nc1ccc(Cl)c([N+](=O)[O-])c1)c1cccc(-c2cn(C(c3ccccc3)(c3ccccc3)c3ccccc3)cn2)c1,inhibition,[1],35%
